# According to ChEMBL document CHEMBL1124524, “Organic phosphorus compounds. 2. Synthesis and coronary vasodilator activity of (benzothiazolylbenzyl) phosphonate derivatives” (1989):
# Test system: Cavia porcellus
# Assay: Maximum increase in the coronary flow of isolated guinea pig heart when a dose of 10 ug/heart is administered
# Type: functional
# Procedure, shortened: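 Langendorff-perfused isolated guinea pig heart, with Krebs-Henseleit fluid gassed with 95% O2/5% CO2, at 34 ± 1 °C and 60 cm H2O perfusion pressure. Compound was dissolved in propylene glycol at 100 μg/mL and infused at 0.1 mL/min. Coronary flow was read by electromagnetic flowmeter before and after infusion and expressed as percentage gain; mean ± SE of five experiments.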
row,SMILES,Max increase in coronary flow [%]
1,CCOP(=O)(Cc1cccnc1)OCC,21.4
2,CCOP(=O)(Cc1ccc(-c2nc3ccccc3s2)s1)OCC,51.1
3,CCOP(=O)(Cc1ccc(-c2nc3ccccc3s2)cc1)OCC [FOSTEDIL],79.9
4,CCOP(=O)(Cc1ccc(-c2nc3ccccc3s2)nc1)OCC,94
5,CCOP(=O)(Cc1ccc(-c2nc(-c3ccccc3)c(-c3ccccc3)s2)cc1)OCC,23
6,CCOP(=O)(OCC)OCc1ccc(-c2nc3ccccc3s2)cc1,47.7
7,CCOP(=O)(CCc1ccc(-c2nc3ccccc3s2)cc1)OCC,40.7
8,CCOP(=O)(Cc1ccc(-c2nc3ccccc3o2)nc1)OCC,38.7
9,CCOP(=O)(/C=C/c1ccc(-c2nc3ccccc3s2)cc1)OCC,49.5
10,CCOP(=O)(Cc1ccc(-c2nc3ccccc3[nH]2)nc1)OCC,27.1
11,CCOP(=O)(Cc1ccc(-c2nc(-c3ccccc3)cs2)cc1)OCC,60.3
12,CCOP(=O)(OCC)c1ccc(-c2nc3ccccc3s2)cc1,27.2
13,CCOP(=O)(CCOc1ccc(-c2nc3ccccc3s2)cc1)OCC,27.2
14,CCOP(=O)(Cc1ccc(-c2nccs2)nc1)OCC,23.2
